In ChEMBL document CHEMBL5352442, “Structure-based design, synthesis and evaluation of a novel family of PEX5-PEX14 interaction inhibitors against Trypanosoma” (Eur J Med Chem, 2022):

Columns and labels:
[1] = Inhibition of biotinylated PEX5 (unknown origin)/N-terminal His-tagged Trypanosoma cruzi PEX14 (19 to 84 residues) expressed in Escherichia coli BL21 by AlphaScreen assay
In short: (§1)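 Streptavidin donor and Ni-chelate acceptor beads each 5 μg/mL. Inhibitor serial dilutions at constant 5% DMSO.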

[2] = Binding affinity to Ni-NTA-ATTO647-labeled N-terminal His-tagged Trypanosoma cruzi PEX14 (19 to 84 residues) expressed in Escherichia coli BL21 assessed as dissociation constant by MST assay
In short: (§2)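 PEX14 N-terminal domain (aa 19–84, N-His), purified by Ni-NTA and then SEC in PBS, labeled with Ni-NTA-ATTO647 at protein:label 2:1 for 1 h at room temperature in the dark. Buffer: 50 mM Tris-HCl pH 7.4, 150 mM NaCl, 10 mM MgCl2, 0.0125% Tween 20. Labeled protein 200 nM with inhibitor serial dilution, 5% DMSO. Triplicates; Kd from MST fit; mean of n = 3.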

[3] = Inhibition of biotinylated PEX5 (unknown origin)/N-terminal His-tagged Trypanosoma brucei PEX14 (19 to 84 residues) expressed in Escherichia coli BL21 by AlphaScreen assay; in short: as §1
[4] = Binding affinity to Ni-NTA-ATTO647-labeled N-terminal His-tagged Trypanosoma brucei PEX14 (19 to 84 residues) expressed in Escherichia coli BL21 assessed as dissociation constant by MST assay; in short: as §2
[5] = system: Trypanosoma brucei brucei; test: Trypanocidal activity against bloodstream form of Trypanosoma brucei brucei incubated for 66 hrs by resazurin dye based assay; assay type: functional, organism-based
In short: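 T. b. brucei Lister 427 bloodstream form in HMI-11 with 10% FBS, 37 °C, 5% CO2. Ten-point 1:1 serial dilutions in quadruplicate; final 2×10^3 parasites/mL. After 66 h, resazurin was added and plates incubated to 72 h. Fluorescence ex 530/em 585 nm, medium background subtracted, survival normalized to no-compound well. IC50 from sigmoidal nonlinear regression.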

Row | SMILES | EC50 [1] | Kd [2] | EC50 [3] | Kd [4] | IC50 [5]
1 | CCN1C(=O)c2ccccc2Oc2cc(NC(=O)Cc3ccc(F)cc3)ccc21 | 4590 µM | 124 µM | 875 µM | 131 µM | 8.12 µM
2 | CCN1C(=O)c2ccccc2Oc2cc(NC(=O)Cc3ccc(Cl)cc3)ccc21 | 2370 µM | 2800 µM | 54 µM | 385 µM | 5.39 µM
3 | CCN1C(=O)c2ccccc2Oc2cc(NS(=O)(=O)c3ccccc3)ccc21 | 778 µM | 12 µM | 935 µM | 20 µM | 7.1 µM
4 | CCN1C(=O)c2ccccc2Sc2cc(NC(=O)Cc3ccc(F)cc3)ccc21 | 637 µM | 56 µM | 230 µM | 951 µM | 5.4 µM
5 | CCN1C(=O)c2ccccc2Oc2cc(NC(=O)Cc3cccc(Cl)c3)ccc21 | 2930 µM | 64 µM | 500 µM | 44 µM | 7.38 µM
6 | CCN1C(=O)c2ccccc2Oc2cc(NC(=O)Cc3cscn3)ccc21 | – | 1700 µM | – | 61000 µM | 57.5 µM
7 | CCN1C(=O)c2ccccc2Oc2cc(NC(=O)Oc3ccccc3)ccc21 | 3590 µM | 100000 µM | 250 µM | 232 µM | 52.8 µM
8 | CCN1C(=O)c2ccccc2Oc2cc(NC(=O)Cn3nnc4ccccc43)ccc21 | 13000 µM | 3 µM | 351 µM | 14 µM | 7.9 µM
9 | CCN1C(=O)c2ccccc2Oc2cc(NS(=O)(=O)Cc3ccccc3)ccc21 | 6830 µM | 252 µM | 3630 µM | 158 µM | 19.4 µM
10 | CCN1C(=O)c2ccccc2Oc2cc(NC(=O)Cc3cccc4ccccc34)ccc21 | 4520 µM | 42 µM | 69 µM | 147 µM | 6.35 µM
11 | CC(C)N1C(=O)c2cccnc2[S+]([O-])c2cc(NC(=O)Cc3ccc(F)cc3)ccc21 (stereo unspecified) | – | – | 1730 µM | – | –
12 | CCN1C(=O)c2ccccc2Oc2cc(NC(=O)Cc3cccnc3)ccc21 | 1230 µM | 3450 µM | 843 µM | 1460 µM | 29.4 µM
13 | CCN1C(=O)c2ccccc2Oc2cc(NC(=O)Cc3ccsc3)ccc21 | 2360 µM | 9 µM | 825 µM | 29 µM | 8.3 µM
14 | CCN1C(=O)c2ccccc2Oc2cc(NC(=O)[C@@H](N)c3ccccc3)ccc21 | 421 µM | 10200 µM | 253 µM | 625 µM | 13.4 µM
15 | CS(=O)(=O)N1C(=O)c2ccccc2Oc2cc(NC(=O)Cc3ccc(F)cc3)ccc21 | 10300 µM | 3000 µM | 422 µM | 2 µM | 19.3 µM
16 | CCN1C(=O)c2ccccc2Oc2cc(NC(=O)Cc3c[nH]c4ccccc34)ccc21 | 677 µM | 9 µM | 109 µM | 13 µM | 13.7 µM
17 | COC(=O)N1C(=O)c2ccccc2Oc2cc(NC(=O)Cc3ccc(F)cc3)ccc21 | – | 258 µM | 480 µM | 369 µM | 7.7 µM
18 | CCN1C(=O)c2ccccc2Oc2cc(NC(=O)[C@@H](NC(=O)OC(C)(C)C)c3ccccc3)ccc21 | 1610 µM | 2 µM | 318 µM | 380 µM | 58.5 µM
19 | CC(C)N1C(=O)c2cccnc2Sc2cc(NC(=O)Cc3ccc(F)cc3)ccc21 | 2290 µM | 5 µM | 1050 µM | 24 µM | 0.86 µM
20 | O=C(Cc1ccc(F)cc1)Nc1ccc2c(c1)Oc1ccccc1C(=O)N2 | 551 µM | – | 11000 µM | – | 20.7 µM
21 | COC(=O)CN1C(=O)c2ccccc2Oc2cc(NC(=O)Cc3ccc(F)cc3)ccc21 | 4590 µM | – | 7230 µM | – | 11.6 µM
22 | CCN1C(=O)c2ccccc2Oc2cc(NC(=O)Cc3ccccc3)ccc21 | 788 µM | – | 1090 µM | – | 13.3 µM
23 | CCN1C(=O)c2ccccc2Oc2cc(NC(=O)Cc3cnccn3)ccc21 | 1930 µM | – | 741 µM | 840 µM | 47.6 µM
